Series [1] is described as follows: Solubility of the compound at pH 4. The series is classed as physicochemical. To be noted: buffer.
Series [2] deals with Cytochrome P450 2C9 (Homo sapiens, UniProt P11712). Kind of series: Inhibition of CYP2C9 (unknown origin) up to 10 uM. The series is classed as ADME.
Series [3] concerns the target Cytochrome P450 2D6 (Homo sapiens, UniProt P10635). Kind of series: Inhibition of CYP2D6 (unknown origin) up to 10 uM. The series is classed as ADME.
Series [4] can be described thus: Half life in human liver microsomes. The series is classed as ADME. A general note: Liver microsomes are vesicles of endoplasmic reticulum, rich in cytochrome P450 enzymes.
The target of series [5] is T1, Cytochrome P450 1A2 (Homo sapiens, UniProt P05177).
T1 sequence (P05177 whole entry): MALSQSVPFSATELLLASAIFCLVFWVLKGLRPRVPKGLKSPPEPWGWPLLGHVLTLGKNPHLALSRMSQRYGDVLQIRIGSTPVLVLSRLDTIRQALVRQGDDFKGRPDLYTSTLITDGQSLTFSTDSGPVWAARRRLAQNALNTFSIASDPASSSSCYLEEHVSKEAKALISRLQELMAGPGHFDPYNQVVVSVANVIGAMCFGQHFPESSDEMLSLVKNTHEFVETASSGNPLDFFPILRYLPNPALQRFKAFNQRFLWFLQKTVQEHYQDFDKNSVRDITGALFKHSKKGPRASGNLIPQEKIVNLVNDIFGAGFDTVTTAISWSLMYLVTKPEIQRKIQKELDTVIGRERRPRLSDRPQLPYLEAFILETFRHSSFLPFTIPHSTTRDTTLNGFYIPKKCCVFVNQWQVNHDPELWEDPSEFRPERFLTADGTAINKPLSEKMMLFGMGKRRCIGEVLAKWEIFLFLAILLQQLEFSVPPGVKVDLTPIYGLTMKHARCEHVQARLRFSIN
Briefly: Inhibition of CYP1A2 (unknown origin) up to 10 uM. In kind it is ADME.

Series [6] relates to Hepatitis C virus. Kind of series: Antiviral activity against HCV2 assessed as inhibition of viral replication. The series is classed as functional, organism-based. As to conditions: Hepacivirus hominis; type 2.
Series [7] concerns the target Cytochrome P450 3A4 (Homo sapiens, UniProt P08684). Kind of series: Inhibition of CYP3A4 (unknown origin) up to 10 uM. In kind it is ADME.
Series [8] relates to Hepatitis C virus. Kind of series: Antiviral activity against HCV1b infected in clone A and ET-lunet cells assessed as inhibition of viral replication after 4 days by RT-PCR analysis. In kind it is functional, organism-based, Hepacivirus hominis. To be noted: genotype 1b, 96 h. Summed up:
(§1)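 Run in HCV genotype 1a and 1b replicon cells; each reported value is the mean of n = 2 independent determinations.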

A short description of series [9]: Solubility of the compound at pH 7.4. The series is classed as physicochemical. As to conditions: buffer.
The test system of series [10] is Hepatitis C virus. Briefly: Antiviral activity against HCV1a infected in clone A and ET-lunet cells assessed as inhibition of viral replication after 4 days by RT-PCR analysis. To be noted: subtype 1a, 96 h. The series is classed as functional, organism-based, Hepacivirus hominis. In short, it runs like this: as §1
Series [11] relates to Hepatitis C virus. Briefly: Antiviral activity against HCV1a infected in clone A and ET-lunet cells assessed as inhibition of viral replication up to 20 uM after 4 days by RT-PCR analysis. The series is classed as functional, organism-based. As to conditions: Hepacivirus hominis, subtype 1a.
Series [12] has as its system Hepatitis C virus. Kind of series: Antiviral activity against HCV1b infected in clone A and ET-lunet cells assessed as inhibition of viral replication up to 20 uM after 4 days by RT-PCR analysis. In kind it is functional, organism-based. As to conditions: Hepacivirus hominis, genotype 1b.
Series [13] is described as follows: Cytotoxicity against human CEM cells after 8 days by MTS assay. In kind it is cell-based. As to conditions: CEM cells (CCRF-CEM). A general note: Tetrazolium assays rely on reduction of a dye to a coloured formazan, in cell work by metabolically active cells.
The nature of series [14]: Cytotoxicity against human HepG2 cells after 8 days by MTS assay. In kind it is cell-based.
A short description of series [15]: Cytotoxicity against human BxPC3 cells after 8 days by MTS assay. In kind it is cell-based, BXPC-3.
Series [16] in a line: Cytotoxicity against human HuH7 cells after 8 days by MTS assay. The series is classed as cell-based, Huh-7.

Structures are written as SMILES. pEC50: −log10 of the molar value. In brackets after ≈: the same amount, converted by molar mass. Activity calls are given as the source filed them. The calls are words filed in the database; no cut-off is given here.

Cytochrome P450 2C9, sequence (P11712 whole entry): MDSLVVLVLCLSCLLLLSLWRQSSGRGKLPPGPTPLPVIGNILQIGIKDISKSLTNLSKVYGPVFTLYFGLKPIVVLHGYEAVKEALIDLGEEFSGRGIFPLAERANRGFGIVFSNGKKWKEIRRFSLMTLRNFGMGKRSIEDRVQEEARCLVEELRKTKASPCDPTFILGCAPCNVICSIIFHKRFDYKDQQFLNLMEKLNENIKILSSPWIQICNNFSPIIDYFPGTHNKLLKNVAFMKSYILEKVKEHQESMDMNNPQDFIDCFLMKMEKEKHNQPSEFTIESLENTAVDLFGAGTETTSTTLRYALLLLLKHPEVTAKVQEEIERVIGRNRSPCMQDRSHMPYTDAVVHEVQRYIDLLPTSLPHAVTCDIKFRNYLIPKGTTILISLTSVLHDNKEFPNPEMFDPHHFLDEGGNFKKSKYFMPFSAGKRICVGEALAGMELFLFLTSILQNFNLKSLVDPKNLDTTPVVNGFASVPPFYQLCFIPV
Cytochrome P450 3A4, sequence (P08684 whole entry): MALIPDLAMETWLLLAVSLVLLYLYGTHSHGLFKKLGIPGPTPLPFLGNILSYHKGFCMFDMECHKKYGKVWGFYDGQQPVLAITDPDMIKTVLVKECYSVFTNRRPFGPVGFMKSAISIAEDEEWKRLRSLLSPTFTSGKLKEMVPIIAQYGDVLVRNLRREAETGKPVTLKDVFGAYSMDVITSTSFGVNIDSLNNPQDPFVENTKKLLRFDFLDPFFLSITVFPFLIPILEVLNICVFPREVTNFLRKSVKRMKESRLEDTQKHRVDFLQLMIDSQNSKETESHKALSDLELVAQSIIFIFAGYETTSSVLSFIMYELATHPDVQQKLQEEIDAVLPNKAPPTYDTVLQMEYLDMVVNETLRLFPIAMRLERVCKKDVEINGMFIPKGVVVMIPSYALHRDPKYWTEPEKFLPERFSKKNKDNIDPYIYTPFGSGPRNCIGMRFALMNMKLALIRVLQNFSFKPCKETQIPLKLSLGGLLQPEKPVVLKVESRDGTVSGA
Cytochrome P450 2D6, sequence (P10635 whole entry): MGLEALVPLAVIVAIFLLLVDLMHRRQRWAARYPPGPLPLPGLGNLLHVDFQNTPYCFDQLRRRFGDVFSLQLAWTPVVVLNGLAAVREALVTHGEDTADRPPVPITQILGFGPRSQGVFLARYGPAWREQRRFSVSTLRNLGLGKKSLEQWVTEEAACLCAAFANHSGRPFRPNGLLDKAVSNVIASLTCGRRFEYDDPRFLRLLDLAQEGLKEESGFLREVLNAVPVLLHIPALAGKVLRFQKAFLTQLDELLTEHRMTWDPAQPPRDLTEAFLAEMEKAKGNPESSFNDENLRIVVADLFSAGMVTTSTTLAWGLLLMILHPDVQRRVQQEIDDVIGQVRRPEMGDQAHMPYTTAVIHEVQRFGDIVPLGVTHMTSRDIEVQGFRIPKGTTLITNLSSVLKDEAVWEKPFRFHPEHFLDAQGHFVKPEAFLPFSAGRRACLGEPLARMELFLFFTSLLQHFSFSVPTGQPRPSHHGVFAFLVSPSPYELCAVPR

`CC(C)C[C@H]1C(=O)N[C@@H](c2cnco2)CN1C(=O)c1cc(-c2ccc(F)cc2)on1`: the solubility in series [1] came to 147 µg/mL (≈ 356 µM); in [9] it was 151 µg/mL (≈ 366 µM). Further, the “inhibition (INH)” value in [2], in series [3], in series [5] and in [7] was “Not Active” throughout. For the same compound, in [4], the half-life amounted to 40 min. Moreover, the inhibition entry in series [6] is “inactive”. Moreover, the EC90 was 70 nM in [8] and 16 nM in [10].

For the compound `CC(C)C[C@H]1CN(C(=O)[C@H]2C[C@@H]2c2ccccc2)[C@@H](CC(C)C)C(=O)N1`, the inhibition result in series [11] and in series [12] was “inactive” throughout. Further, the EC90 in series [8] and in [10] was more than 10000 nM throughout.

Regarding `O=C(NCc1cccs1)c1cc2nc(-c3ccco3)cc(C(F)(F)Cl)n2n1` [ANGUIZOLE], the values for the pEC50 in series [8] and in series [10] were 6.51 and 6.25, respectively.

The compound `C/C=C/[C@H]1CN(C(=O)c2cc(-c3ccc(F)cc3)on2)[C@@H](CC(C)C)C(=O)N1` returned a half-life in series [4] of 17 min. Moreover, in series [8], the EC90 worked out at 60 nM.

For `CC(C)C[C@H]1C(=O)N[C@@H](c2cccs2)CN1C(=O)c1cc(-c2ccc(F)cc2)on1`, the solubility in [1] and in series [9] was 0.2 µg/mL (≈ 0.468 µM) in each case. Further, the “inhibition (INH)” value in [2], in series [3], in series [5] and in [7] was “Not Active” throughout. In series [4], this compound gave a half-life of 120 min. In series [6], the inhibition entry is “inactive”. For the same compound, the results for the EC90 in series [8] and in series [10] were 6 nM and 22 nM, respectively.

Regarding `CC(C)C[C@H]1CN(C(=O)[C@@H]2C[C@H]2c2ccccc2)[C@@H](CC(C)C)C(=O)N1`, the cytotoxic concentration (CC50) at 192 h in [13], in [14], in [15] and in [16] was 40 µM each time. The results for the EC90 in series [8] and in [10] were 800 nM and 1000 nM, respectively.

Usually solubility stands for the concentration that dissolves in the medium under given conditions. Lower therefore signals little dissolved substance. In general, half-life refers to how long it takes for the measured level to halve. A low value points to rapid decline. Broadly, the EC90 is the concentration needed for an effect of 90%. Broadly, the pEC50 is the negative decadic logarithm of the EC50, by convention in mol/L. The term CC50 denotes the concentration giving 50% cytotoxicity. Read a low CC50 as greater toxicity to the cells.

(Values after ChEMBL document CHEMBL3120066, “Discovery of a novel class of potent HCV NS4B inhibitors: SAR studies on piperazinone derivatives” (J Med Chem, 2014).)
